Data published in ChEMBL document CHEMBL1126131, “6-Alkyl-12-formylindolo[2,1-a]isoquinolines. Syntheses, estrogen receptor binding affinities, and stereospecific cytostatic activity” (1992).
Several values for one entry are separate records, joined by “and”; a condition that tells them apart may be missing. Identical values can stand only once.

How the values were obtained:
[1] = target: T1, Estrogen receptor (Mus musculus) (UniProt O08537+P19785); assay: Percent inhibition of estrone-stimulated uterotrophic effect in mice at 2 ug dose; format: functional
T1 sequence (O08537 whole entry, looked up): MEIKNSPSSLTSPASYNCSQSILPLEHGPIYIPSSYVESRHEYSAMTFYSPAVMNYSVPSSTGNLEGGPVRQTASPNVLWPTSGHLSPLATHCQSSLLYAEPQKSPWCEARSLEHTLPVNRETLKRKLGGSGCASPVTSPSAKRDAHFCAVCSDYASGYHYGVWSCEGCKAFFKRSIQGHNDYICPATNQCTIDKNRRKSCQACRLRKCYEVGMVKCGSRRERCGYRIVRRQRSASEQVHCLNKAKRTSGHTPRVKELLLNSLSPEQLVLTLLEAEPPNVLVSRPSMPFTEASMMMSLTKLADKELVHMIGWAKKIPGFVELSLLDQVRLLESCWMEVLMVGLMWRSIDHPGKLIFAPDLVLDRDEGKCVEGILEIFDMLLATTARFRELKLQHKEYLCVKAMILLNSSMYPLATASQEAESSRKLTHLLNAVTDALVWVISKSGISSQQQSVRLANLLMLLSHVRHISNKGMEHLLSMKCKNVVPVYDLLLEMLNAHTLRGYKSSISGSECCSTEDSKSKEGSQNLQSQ
T1 sequence (P19785 whole entry, looked up): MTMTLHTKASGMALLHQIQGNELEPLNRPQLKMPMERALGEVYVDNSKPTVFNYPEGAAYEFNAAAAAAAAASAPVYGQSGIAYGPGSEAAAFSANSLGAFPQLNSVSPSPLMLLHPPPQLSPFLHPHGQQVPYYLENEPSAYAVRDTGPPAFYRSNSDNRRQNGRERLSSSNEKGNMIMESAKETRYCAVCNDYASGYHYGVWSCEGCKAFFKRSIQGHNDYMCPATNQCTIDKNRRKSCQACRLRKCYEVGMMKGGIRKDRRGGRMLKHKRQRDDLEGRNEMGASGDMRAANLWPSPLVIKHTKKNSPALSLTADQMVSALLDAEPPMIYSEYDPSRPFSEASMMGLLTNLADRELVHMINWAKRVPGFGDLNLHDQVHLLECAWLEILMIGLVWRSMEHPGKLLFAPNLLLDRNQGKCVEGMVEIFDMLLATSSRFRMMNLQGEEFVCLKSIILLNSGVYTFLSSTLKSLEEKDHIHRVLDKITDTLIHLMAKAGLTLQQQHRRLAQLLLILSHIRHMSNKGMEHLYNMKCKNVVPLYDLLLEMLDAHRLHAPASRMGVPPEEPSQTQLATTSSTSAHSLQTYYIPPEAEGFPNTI
Method in brief: (§1)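 Antiuterotrophic test in immature female NMRI mice (20 days old). Estrone 0.4 μg was co-injected with the compound in olive oil, sc daily for three days. Uterine dry weight per body weight was read 24 h after the last dose. Inhibition (%) = 100 − [(W_S,T − W_V)/(W_S − W_V) × 100], where W_V is the vehicle control.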

[2] = target: T1, Estrogen receptor (Mus musculus); assay: Percent inhibition of estrone-stimulated uterotrophic effect in mice at 250 ug dose; format: functional; method in brief: as §1
[3] = target: T1, Estrogen receptor (Mus musculus); assay: Anti-uterotrophic effect in mice as uterine weight(mg) relative to body weight(g) at 2 ug dose; format: functional
Method in brief: (§2)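 Immature female NMRI mice, 20 days old, groups of six to ten; compound plus standard estrone 0.4 μg in olive oil (100 μL/animal) given sc on three consecutive days. Killed 24 h after last injection; uteri fixed in Bouin solution 2 h, dried at 100 °C for 18 h, weighed. Relative weight = uterine dry weight (mg)/body weight (g) × 100; mean of 6 animals ± SD.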

[4] = test system: MCF7; assay: Inhibition of hormone-sensitive MCF-7 mammary tumor cell proliferation at 1*10e-7 M; format: functional, Homo sapiens
Method in brief: (§3)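 MCF-7 cells were grown in modified improved MEM with 10% newborn calf serum at 37 °C and 5% CO2, plated in 96-well plates for 3 d, then given drug medium (controls 0.1% DMF). After 3 days, cells were glutaraldehyde-fixed and crystal violet-stained; T/C = test/control optical density, corrected for initial density (vinblastine 10^-7 M). 16 replicates ± SD.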

[5] = target: T1, Estrogen receptor (Mus musculus); assay: Uterotrophic effect in mice as uterine weight(mg) relative to body weight(g) at 250 ug dose; format: functional, tissue-based
Method in brief: (§4)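 Uterotrophic test: 20-day-old immature female NMRI mice, six to ten per group, received compound alone in olive oil (100 μL/animal) sc on three consecutive days; controls received vehicle. After 24 h, uteri were Bouin-fixed 2 h and dried 18 h at 100 °C. Uterine dry weight (mg)/body weight (g) × 100; mean of 6 ± SD.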

[6] = test system: MDA-MB-231; assay: Inhibition of hormone-independent MDA-MB 231 mammary tumor cell proliferation at 5*10e-6 M; format: functional, Homo sapiens
Method in brief: (§5)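 MDA-MB 231 cells were grown in McCoy 5a medium with 10% NCS and were pre-grown 3 d in microplates before drug medium was added (controls 0.1% DMF). After 2 days of incubation, wells were fixed with 1% glutaraldehyde, stained with 0.02% crystal violet, and read by optical density. T/C (%) was corrected for initial density (vinblastine 10^-7 M). 16 replicates ± SD.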

[7] = target: T1, Estrogen receptor (Mus musculus); assay: Anti-uterotrophic effect in mice as uterine weight(mg) relative to body weight(g) at 50 ug dose; format: functional; method in brief: as §2
[8] = target: T1, Estrogen receptor (Mus musculus); assay: Percent inhibition of estrone-stimulated uterotrophic effect in mice at 50 ug dose; format: functional; method in brief: as §1
[9] = target: T1, Estrogen receptor (Mus musculus); assay: Uterotrophic effect in mice as uterine weight(mg) relative to body weight(g) at 50 ug dose; format: functional, tissue-based; method in brief: as §4
[10] = target: T1, Estrogen receptor (Mus musculus); assay: Uterotrophic effect in mice as uterine weight(mg) relative to body weight(g) at 10 ug dose; format: functional, tissue-based; method in brief: as §4
[11] = target: Estrogen receptor (Bos taurus) (UniProt Q9XSB5+P49884); assay: Relative binding affinity for calf uterine estrogen receptor compared to 17-beta-estradiol (E2); format: protein assay
Method in brief: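 Competitive binding in calf uterine cytosol (final protein 3 mg/mL) in Tris-EDTA-NaN3 buffer, pH 7.5. 5 nM [3H]17β-estradiol plus competitor at 10^-9 to 10^-5 M, 18 h at 4 °C. Free ligand removed with dextran-coated charcoal (90 min, 4 °C). Nonspecific binding from 4 μM estradiol. RBA = ratio of estradiol to test molar concentrations giving 50% displacement × 100.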

[12] = test system: MCF7; assay: Inhibition of hormone-sensitive MCF-7 mammary tumor cell proliferation at 1*10e-5 M; format: functional, Homo sapiens; method in brief: as §3
[13] = target: T1, Estrogen receptor (Mus musculus); assay: Percent inhibition of estrone-stimulated uterotrophic effect in mice at 10 ug dose; format: functional; method in brief: as §1
[14] = test system: MDA-MB-231; assay: Inhibition of hormone-independent MDA-MB 231 mammary tumor cell proliferation at 1*10e-5 M; format: functional, Homo sapiens; method in brief: as §5
[15] = test system: MCF7; assay: Inhibition of hormone-sensitive MCF-7 mammary tumor cell proliferation at 1*10e-6 M; format: functional, Homo sapiens; method in brief: as §3
[16] = target: T1, Estrogen receptor (Mus musculus); assay: Anti-uterotrophic effect in mice as uterine weight(mg) relative to body weight(g) at 10 ug dose; format: functional; method in brief: as §2
[17] = test system: MCF7; assay: Inhibition of hormone-sensitive MCF-7 mammary tumor cell proliferation at 5*10e-6 M; format: functional, Homo sapiens; method in brief: as §3
[18] = target: T1, Estrogen receptor (Mus musculus); assay: Anti-uterotrophic effect in mice as uterine weight(mg) relative to body weight(g) at 250 ug dose; format: functional; method in brief: as §2
[19] = target: T1, Estrogen receptor (Mus musculus); assay: Uterotrophic effect in mice as uterine weight(mg) relative to body weight(g) at 2 ug dose; format: functional, tissue-based; method in brief: as §4
[20] = test system: MDA-MB-231; assay: Inhibition of hormone-independent MDA-MB 231 mammary tumor cell proliferation at 1*10e-6 M; format: functional, Homo sapiens; method in brief: as §5
[21] = test system: MDA-MB-231; assay: Inhibition of hormone-independent MDA-MB 231 mammary tumor cell proliferation at 1*10e-7 M; format: functional, Homo sapiens; method in brief: as §5

| inhibition [1] [%] | inhibition [2] [%] | inhibition [8] [%] | relative binding affinity (RBA) [11] | inhibition [13] [%] | Compound | Relative uterus weight [3] | T/C [4] [%] | Relative uterus weight [5] | T/C [6] [%] | Relative uterus weight [7] | Relative uterus weight [10] | T/C [12] [%] | T/C [14] [%] | T/C [15] [%] | Relative uterus weight [16] | T/C [17] [%] | Relative uterus weight [18] | Relative uterus weight [19] | T/C [20] [%] | T/C [21] [%] | also measured |
| --- | --- | --- | --- | --- | --- | --- | --- | --- | --- | --- | --- | --- | --- | --- | --- | --- | --- | --- | --- | --- | --- |
| 20 | 38 | 30 | 1.7 | 14 | CC(=O)Oc1ccc2c(c1)CC(C)n1c-2c(C=O)c2ccc(OC(C)=O)cc21 (stereo not drawn) | 45.3 | 97 | 19.9 | 79 | 42.6 | 18.2 | 1 | 45 | 106 | 48.5 | 36 | 39.7 | 19.6 | 112 | 109 | Relative uterus weight [9]: 18.2 |
| 39 | 65 | 35 | 0.5 | 41 | CCCC1Cc2cc(OC(C)=O)ccc2-c2c(C=O)c3ccc(OC(C)=O)cc3n21 (stereo not drawn) | 39.4 | 71 | 17.4 | 15 | 40.7 | 17.1 | 0 | 14 | 1 | 38.4 and 16.9 | 0 | 29.5 | 20.4 | 31 | 100 | – |
| 19 | 38 | 52 | 0.6 | 25 | CCCCCC1Cc2cc(OC(C)=O)ccc2-c2c(C=O)c3ccc(OC(C)=O)cc3n21 (stereo not drawn) | 49 | 101 | 19.5 | 70 | 35.6 | 16.6 | 0 | 27 | 90 | 46.4 | 0 | 41.2 | 16.4 | 105 | 118 | Relative uterus weight [9]: 15.8 |
| 20 | 50 | 18 | 2.1 | 17 | CCCCC1Cc2cc(OC(C)=O)ccc2-c2c(C=O)c3cc(OC(C)=O)ccc3n21 (stereo not drawn) | 46.7 | 81 | 25.5 | 12 | 47.8 | 18.6 | 0 | 12 | 12 | 48.2 | 0 | 34.3 | 20.2 | 73 | 116 | Relative uterus weight [9]: 9.1 |
| 17 | 38 | 27 | 1.3 | 14 | CCC1Cc2cc(OC(C)=O)ccc2-c2c(C=O)c3ccc(OC(C)=O)cc3n21 (stereo not drawn) | 47.9 | 89 | 22.8 | 34 | 44.2 | 17.7 | 0 | 10 | 83 | 49 | 2 | 40.2 | 15.9 | 92 | 101 | Relative uterus weight [9]: 18.2 |
| – | – | – | – | – | CC/C(=C(\c1ccccc1)c1ccc(OCCN(C)C)cc1)c1ccccc1 [TAMOXIFEN] | – | 85 | – | – | – | – | 18 | – | 57 | – | 43 | – | – | – | – | – |
| 0 | 8 | 24 | 1.9 | 14 | CCCCCC1Cc2cc(OC(C)=O)ccc2-c2c(C=O)c3cc(OC(C)=O)ccc3n21 (stereo not drawn) | 57.3 | 102 | 22.5 | 80 | 47.1 | 16 | 37 | 47 | 94 | 51 | 77 | 53.8 | 17.9 | 100 | 105 | Relative uterus weight [9]: 20.2 |
| 0 | 32 | 49 | 3.9 | 36 | CC(=O)Oc1ccc2c(c1)CC(C)n1c-2c(C=O)c2cc(OC(C)=O)ccc21 (stereo not drawn) | 60.5 | 93 | 43.2 | 94 | 36.5 | 18.2 | 23 | 61 | 94 | 42.8 | 54 | 44.4 | 14.8 | 104 | 109 | Relative uterus weight [9]: 24.6 |
| 25 | 80 | 74 | 3.3 | 22 | CCC1Cc2cc(OC(C)=O)ccc2-c2c(C=O)c3cc(OC(C)=O)ccc3n21 (stereo not drawn) | 45.3 | 85 | 41.8 | 86 | 27 | 17.2 | 12 | 52 | 91 | 46.1 | 43 | 24.6 | 18.2 | 111 | 106 | Relative uterus weight [9]: 20.5 |
| 27 | 28 | 26 | 2.6 | 20 | CCCC1Cc2cc(OC(C)=O)ccc2-c2c(C=O)c3cc(OC(C)=O)ccc3n21 (stereo not drawn) | 38.8 | 99 | 32.9 | 43 | 39.2 | 21.1 | 0 | 9 | 86 | 41.1 | 9 | 38.5 | 16.9 | 106 | 109 | Relative uterus weight [9]: 24.9 |
| 6 | 19 | 8 | 0.7 | 20 | CCCCC1Cc2cc(OC(C)=O)ccc2-c2c(C=O)c3ccc(OC(C)=O)cc3n21 (stereo not drawn) | 52.8 | 66 | 10.6 | 24 | 51.8 | 13.7 | 0 | 16 | 0 | 46.7 | 0 | 47.5 | 16.7 | 30 | 104 | Relative uterus weight [9]: 12.3 |
